ChEMBL document CHEMBL1811815, “Synthesis of new pyrazole derivatives and their anticancer evaluation” (2010)

How the values were obtained:
LOX IMVI = assay: Growth inhibition of human LOXIMVI cells after 48 hrs by sulforhodamine B assay; assay type: functional
Summary of the method: (§1)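 NCI five-dose assay using 10-fold serial dilutions from 10^-8 to 10^-4 M, compound in DMSO. Cells exposed 48 h at 37 °C, 5% CO2, 100% humidity. Protein measured by sulforhodamine B staining at 515 nm, with time-zero, control and treated readings. GI50 is the concentration where [(Ti−Tz)/(C−Tz)]×100 = 50. It is reported as greater or less than the range bounds when not reached.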

Malme-3M = assay: Growth inhibition of human MALME-3M cells after 48 hrs by sulforhodamine B assay; assay type: functional; summary of the method: as §1
[1] = Growth inhibition of human Hs 578T cells after 48 hrs by sulforhodamine B assay; assay type: functional; summary of the method: as §1
NCI-H23 = assay: Growth inhibition of human NCI-H23 cells after 48 hrs by sulforhodamine B assay; assay type: functional; settings: NCI-H23, 48 h; summary of the method: as §1
786-0 = assay: Growth inhibition of human 786-0 cells after 48 hrs by sulforhodamine B assay; assay type: functional; settings: 786-0, 48 h; summary of the method: as §1
SF-295 = assay: Growth inhibition of human SF295 cells after 48 hrs by sulforhodamine B assay; assay type: functional; settings: SF-295, 48 h; summary of the method: as §1
TK-10 = assay: Anticancer activity against human TK10 cells assessed as cell growth at 10^-5 M after 48 hrs by sulforhodamine B assay relative to control; settings: TK-10, 48 h
DU-145 [2] = assay: Growth inhibition of human DU145 cells after 48 hrs by sulforhodamine B assay; assay type: functional; settings: DU-145, 48 h; summary of the method: as §1
OVCAR-3 = assay: Growth inhibition of human OVCAR3 cells after 48 hrs by sulforhodamine B assay; assay type: functional; settings: OVCAR-3, 48 h; summary of the method: as §1
SNB-75 = assay: Growth inhibition of human SNB75 cells after 48 hrs by sulforhodamine B assay; assay type: functional; settings: SNB-75, 48 h; summary of the method: as §1
OVCAR-4 = assay: Growth inhibition of human OVCAR4 cells after 48 hrs by sulforhodamine B assay; assay type: functional; settings: OVCAR-4, 48 h; summary of the method: as §1
MDA-MB-231 = assay: Growth inhibition of human MDA-MB-231 cells after 48 hrs by sulforhodamine B assay; assay type: functional; settings: MDA-MB-231, 48 h; summary of the method: as §1
RXF 393 = assay: Growth inhibition of human RXF393 cells after 48 hrs by sulforhodamine B assay; assay type: functional; settings: RXF 393, 48 h; summary of the method: as §1
OVCAR-8 = assay: Growth inhibition of human OVCAR8 cells after 48 hrs by sulforhodamine B assay; assay type: functional; settings: OVCAR-8, 48 h; summary of the method: as §1
SF-539 = assay: Growth inhibition of human SF539 cells after 48 hrs by sulforhodamine B assay; assay type: functional; settings: SF-539, 48 h; summary of the method: as §1
HCT-116 [3] = assay: Growth inhibition of human HCT116 cells after 48 hrs by sulforhodamine B assay; assay type: functional; settings: HCT-116, 48 h; summary of the method: as §1
SR = assay: Growth inhibition of human SR cells after 48 hrs by sulforhodamine B assay; assay type: functional; summary of the method: as §1
HCT-116 [4] = assay: Anticancer activity against human HCT116 cells assessed as cell growth at 10^-5 M after 48 hrs by sulforhodamine B assay relative to control; settings: HCT-116, 48 h
NCI-H522 = assay: Anticancer activity against human NCI-H522 cells assessed as cell growth at 10^-5 M after 48 hrs by sulforhodamine B assay relative to control; settings: NCI-H522, 48 h
UO-31 = assay: Growth inhibition of human UO31 cells after 48 hrs by sulforhodamine B assay; assay type: functional; settings: UO-31, 48 h; summary of the method: as §1
NCI-H322M = assay: Growth inhibition of human NCI-H322M cells after 48 hrs by sulforhodamine B assay; assay type: functional; summary of the method: as §1
A549 = assay: Growth inhibition of human A549 cells after 48 hrs by sulforhodamine B assay; assay type: functional; settings: A549, 48 h; summary of the method: as §1
SK-OV-3 = assay: Growth inhibition of human SKOV3 cells after 48 hrs by sulforhodamine B assay; assay type: functional; settings: SK-OV-3, 48 h; summary of the method: as §1
NCI/ADR-RES = assay: Growth inhibition of human NCI/ADR-RES cells after 48 hrs by sulforhodamine B assay; assay type: functional; summary of the method: as §1
ACHN = assay: Anticancer activity against human ACHN cells assessed as cell growth at 10^-5 M after 48 hrs by sulforhodamine B assay relative to control
DU-145 [5] = assay: Anticancer activity against human DU145 cells assessed as cell growth at 10^-5 M after 48 hrs by sulforhodamine B assay relative to control; settings: DU-145, 48 h
MDA-MB-435 = assay: Anticancer activity against human MDA-MB-435 cells assessed as cell growth at 10^-5 M after 48 hrs by sulforhodamine B assay relative to control; settings: MDA-MB-435, 48 h
UACC-62 = assay: Anticancer activity against human UACC62 cells assessed as cell growth at 10^-5 M after 48 hrs by sulforhodamine B assay relative to control; settings: UACC-62, 48 h
HOP-92 = assay: Anticancer activity against human HOP92 cells assessed as cell growth at 10^-5 M after 48 hrs by sulforhodamine B assay relative to control; settings: HOP-92, 48 h
MOLT-4 = assay: Anticancer activity against human MOLT4 cells assessed as cell growth at 10^-5 M after 48 hrs by sulforhodamine B assay relative to control; settings: MOLT-4, 48 h
CAKI-1 = assay: Anticancer activity against human Caki1 cells assessed as cell growth at 10^-5 M after 48 hrs by sulforhodamine B assay relative to control; settings: CAKI-1, 48 h
[6] = read-out: pLC50 (the source's name) (converted)

## O=C(NC(=S)Nc1cc(-c2ccc(Br)cc2)n[nH]1)c1ccccc1
LOX IMVI
  GI50: 5.5 µM
LOX IMVI; [6]
  CC50: > 100 µM
LOX IMVI; read-out: pTGI
  TGI: > 100 µM
Malme-3M
  GI50: 6.61 µM
Malme-3M; [6]
  CC50: > 100 µM
Malme-3M; read-out: pTGI (converted)
  TGI: 91.2 µM
[1]
  GI50: 2750 nM
[1]; [6]
  CC50: > 100 µM
[1]; read-out: pTGI (converted)
  TGI: 33.9 µM
NCI-H23
  GI50: 9.33 µM
NCI-H23; read-out: pLC50 (converted)
  CC50: > 100 µM
NCI-H23; read-out: pTGI (converted)
  TGI: 50.1 µM
786-0
  GI50: 3.24 µM
786-0; [6]
  CC50: 47.9 µM
786-0; read-out: pTGI (converted)
  TGI: 11.7 µM
SF-295
  GI50: 9.77 µM
SF-295; [6]
  CC50: > 100 µM
SF-295; read-out: pTGI (converted)
  TGI: 36.3 µM
TK-10
  growth, % of control at 10 µM: -19.9%
DU-145 [2]
  GI50: 9.33 µM
DU-145 [2]; [6]
  CC50: > 100 µM
DU-145 [2]; read-out: pTGI
  TGI: > 100 µM
OVCAR-3
  GI50: 5.01 µM
OVCAR-3; [6]
  CC50: 70.8 µM
OVCAR-3; read-out: pTGI (converted)
  TGI: 20.4 µM
SNB-75
  GI50: 6.17 µM
SNB-75; [6]
  CC50: 89.1 µM
SNB-75; read-out: pTGI (converted)
  TGI: 26.9 µM
OVCAR-4
  GI50: 4.27 µM
OVCAR-4; [6]
  CC50: > 100 µM
OVCAR-4; read-out: pTGI (converted)
  TGI: 24 µM
MDA-MB-231
  GI50: 3.8 µM
MDA-MB-231; [6]
  CC50: > 100 µM
MDA-MB-231; read-out: pTGI (converted)
  TGI: 22.4 µM
RXF 393
  GI50: 3.16 µM
RXF 393; [6]
  CC50: 47.9 µM
RXF 393; read-out: pTGI (converted)
  TGI: 15.1 µM
OVCAR-8
  GI50: 4.68 µM
OVCAR-8; [6]
  CC50: 69.2 µM
OVCAR-8; read-out: pTGI (converted)
  TGI: 20.9 µM
SF-539
  GI50: 3.39 µM
SF-539; [6]
  CC50: > 100 µM
SF-539; read-out: pTGI
  TGI: > 100 µM
HCT-116 [3]
  GI50: 1780 nM
HCT-116 [3]; [6]
  CC50: 24.5 µM
HCT-116 [3]; read-out: pTGI (converted)
  TGI: 4.79 µM
SR
  GI50: 11.7 µM
SR; [6]
  CC50: > 100 µM
SR; read-out: pTGI (converted)
  TGI: 40.7 µM
HCT-116 [4]
  growth, % of control at 10 µM: 1%
NCI-H522
  growth, % of control at 10 µM: 8.9%
UO-31
  GI50: 4.07 µM
UO-31; [6]
  CC50: 85.1 µM
UO-31; read-out: pTGI (converted)
  TGI: 21.4 µM
NCI-H322M
  GI50: 4.47 µM
NCI-H322M; [6]
  CC50: > 100 µM
NCI-H322M; read-out: pTGI (converted)
  TGI: 44.7 µM
A549
  GI50: 2340 nM
A549; [6]
  CC50: 79.4 µM
A549; read-out: pTGI (converted)
  TGI: 14.1 µM
SK-OV-3
  GI50: 7.24 µM
SK-OV-3; [6]
  CC50: 52.5 µM
SK-OV-3; read-out: pTGI (converted)
  TGI: 21.9 µM
NCI/ADR-RES
  GI50: 4.9 µM
NCI/ADR-RES; [6]
  CC50: > 100 µM
NCI/ADR-RES; read-out: pTGI (converted)
  TGI: 63.1 µM

## Cc1cs/c(=N\C(=O)c2cnn(C)c2)n1-c1ccc(Cl)cc1
ACHN
  growth, % of control at 10 µM: -11.8%
DU-145 [5]
  growth, % of control at 10 µM: 0.3%

## Cc1cs/c(=N\C(=O)c2cnn(C)c2)n1-c1ccccc1
ACHN
  growth, % of control at 10 µM: -15.7%
DU-145 [5]
  growth, % of control at 10 µM: 1.6%

## Cc1cc(NC(=S)NC(=O)c2ccccc2)n(-c2ccccc2)n1
MDA-MB-435
  growth, % of control at 10 µM: 22.6%

## Cn1cc(C(=O)NC(=S)Nc2ccc(Cl)cc2)cn1
NCI-H522
  growth, % of control at 10 µM: 47.2%

## Cc1ccc(NC(=S)NC(=O)c2cnn(C)c2)cc1
NCI-H522
  growth, % of control at 10 µM: 62.5%

## Cn1cc(C(=O)NC(=S)Nc2ccc(Cl)cc2Cl)cn1
UACC-62
  growth, % of control at 10 µM: 79.7%

## COc1ccc(NC(=S)NC(=O)c2cnn(C)c2)cc1
HOP-92
  growth, % of control at 10 µM: 68.7%

## Cc1cccc(C)c1NC(=S)NC(=O)c1cnn(C)c1
MOLT-4
  growth, % of control at 10 µM: 40.5%

## Cn1cc(C(=O)NC(=S)Nc2c(Cl)cccc2Cl)cn1
CAKI-1
  growth, % of control at 10 µM: 69.7%
